Data set [1] can be described thus: folding enthalpy; higher = less favourable; fluorescence melt of hairpins on a sequencing array, two-state fit. Conditions: sodium 0.088 M. A digest of the protocol: (§1)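 Melting temperature and folding enthalpy were obtained by bootstrapped two-state fitting. Fits used Cy3 fluorescence of library hairpins with annealed Cy3 and quencher oligos on a sequenced MiSeq flow cell, imaged in 50 mM Na-HEPES pH 8.0, 25 mM NaCl in 2.5 °C steps up to 60 °C and normalised to pre-quench Cy3 and control constructs. Four replicates were combined by inverse-variance weighting, and fitted temperatures were raised by 9.35 °C to match UV melts.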

Data set [2] is described as follows: melting temperature; fluorescence melt of hairpins on a sequencing array, two-state fit, raised by 9.35 °C to match UV melts. Conditions: sodium 0.088 M. The gist of the method: as §1

Turning to GATCCCGCATGGGATC ((((((....)))))), in data set [1], the folding enthalpy is -32.9 kcal/mol. In data set [2], the Tm amounted to 68 °C.
In the case of GATCCCGCGTGGGATC ((((((....)))))), the folding enthalpy in data set [1] was -38.4 kcal/mol. In addition, the Tm in data set [2] turned out to be 59.9 °C.
On to GATCCCGCTGGGGATC ((((((....)))))), for which the folding enthalpy in data set [1] was -36.9 kcal/mol. The Tm in data set [2] worked out at 60.8 °C.
Consider GATCCCGGGTGGGATC ((((((....)))))), for which the folding enthalpy in data set [1] is -36 kcal/mol. In data set [2], the Tm amounted to 60.3 °C.
Take GATCCCGGTCGGGATC ((((((....)))))): the folding enthalpy in data set [1] was -35.5 kcal/mol. In addition, in data set [2], the Tm was 66.1 °C.
As for GATCCCGGTTGGGATC ((((((....)))))), the folding enthalpy in data set [1] was -32.4 kcal/mol. The Tm in data set [2] amounted to 65.2 °C.
For GATCCCGTCGGGGATC ((((((....)))))), the folding enthalpy in data set [1] was -35.1 kcal/mol. For the same sequence, in data set [2], the Tm turned out to be 64.1 °C.
Turning to GATCCCTAAAGGGATC ((((((....)))))), in data set [1], the folding enthalpy is -36.5 kcal/mol. The Tm in data set [2] stood at 60.6 °C.
As for GATCCCTAACGGGATC ((((((....)))))), in data set [1], the folding enthalpy was -39.7 kcal/mol. Moreover, the Tm in data set [2] was 57.6 °C.
On the same counts, the results for GATCCCTACGGGATC ((((((...)))))) are -32.5 kcal/mol and 67.9 °C.
Consider GATCCCTATGGGGATC ((((((....)))))), for which the folding enthalpy in data set [1] was -31.3 kcal/mol. Further, the Tm in data set [2] was 65.5 °C.
Consider GATCCCTCCCGGGATC ((((((....)))))), for which the folding enthalpy in data set [1] is -40.5 kcal/mol. For the same sequence, the Tm in data set [2] stood at 61.4 °C.
For the sequence GATCCCTCGCGGGATC ((((((....)))))), in data set [1], the folding enthalpy was -39.1 kcal/mol. Moreover, in data set [2], the Tm amounted to 59.6 °C.
As for GATCCCTCTTGGGATC ((((((....)))))), the folding enthalpy in data set [1] was -36.8 kcal/mol. For the same sequence, in data set [2], the Tm is 63.7 °C.
Consider GATCCCTGTCGGGATC ((((((....)))))), for which, in data set [1], the folding enthalpy was -35 kcal/mol. The Tm in data set [2] came out at 60 °C.
On the same counts, the results for GATCCCTGTGGGATC ((((((...)))))) are -35 kcal/mol and 66.7 °C.
For GATCCCTTACGGGATC ((((((....)))))) the same measures were -38.9 kcal/mol and 61.5 °C.
With GATCCCTTAGGGATC ((((((...)))))), in data set [1], the folding enthalpy is -38.3 kcal/mol. For the same sequence, the Tm in data set [2] was 66.1 °C.
As to GATCCCTTGGGGGATC ((((((....)))))), the folding enthalpy in data set [1] was -46.9 kcal/mol. In addition, in data set [2], the Tm was found to be 60.1 °C.
As for GATCCGAAAGGATC (((((....))))), in data set [1], the folding enthalpy was -29.5 kcal/mol. Moreover, in data set [2], the Tm was 66.8 °C.
On the same counts, the results for GATCCGAACTCGGATC ((((((....)))))) are -40.9 kcal/mol and 56.4 °C.
For the sequence GATCCGAATCCGGATC ((((((....)))))), in data set [1], the folding enthalpy is -38.5 kcal/mol. Moreover, the Tm in data set [2] stood at 55.8 °C.
As to GATCCGAATCGGATC ((((((...)))))), in data set [1], the folding enthalpy is -36 kcal/mol. The Tm in data set [2] is 55 °C.
Consider GATCCGAATTCGGATC ((((((....)))))), for which, in data set [1], the folding enthalpy is -43.3 kcal/mol. Besides, the Tm in data set [2] stood at 60.2 °C.
For the sequence GATCCGACCACGGATC ((((((....)))))), in data set [1], the folding enthalpy was -36.9 kcal/mol. Further, the Tm in data set [2] was determined as 61.3 °C.
Regarding GATCCGACCCCGGATC ((((((....)))))), in data set [1], the folding enthalpy was -42.1 kcal/mol. For the same sequence, the Tm in data set [2] was 54.4 °C.
GATCCGACGCCGGATC ((((((....)))))): in data set [1], the folding enthalpy was -36.7 kcal/mol. Moreover, in data set [2], the Tm came out at 56.7 °C.
On to GATCCGACGCGGATC ((((((...)))))), for which, in data set [1], the folding enthalpy is -37.3 kcal/mol. Further, the Tm in data set [2] amounted to 56.8 °C.
For the sequence GATCCGACGTCGGATC ((((((....)))))), the folding enthalpy in data set [1] was -52 kcal/mol. For the same sequence, in data set [2], the Tm came to 59.9 °C.
As to GATCCGACTCCGGATC ((((((....)))))), the folding enthalpy in data set [1] was -44.3 kcal/mol. The Tm in data set [2] came out at 55.1 °C.
Take GATCCGAGAACGGATC ((((((....)))))): in data set [1], the folding enthalpy is -37.4 kcal/mol. Moreover, the Tm in data set [2] was determined as 54.5 °C.
Take GATCCGAGACCGGATC ((((((....)))))): in data set [1], the folding enthalpy was -36.6 kcal/mol. Also, the Tm in data set [2] is 54.4 °C.
On to GATCCGAGAGCGGATC ((((((....)))))), for which the folding enthalpy in data set [1] was -38.3 kcal/mol. For the same sequence, the Tm in data set [2] came to 54.6 °C.
Regarding GATCCGAGCCCGGATC ((((((....)))))), the folding enthalpy in data set [1] was -35.6 kcal/mol. In data set [2], the Tm amounted to 55.3 °C.
As to GATCCGATGACGGATC ((((((....)))))), the folding enthalpy in data set [1] was -35.4 kcal/mol. For the same sequence, in data set [2], the Tm came out at 58.2 °C.
Take GATCCGATTCGGATC ((((((...)))))): in data set [1], the folding enthalpy is -39.2 kcal/mol. In data set [2], the Tm is 58.3 °C.
Take GATCCGATTTCGGATC ((((((....)))))): the folding enthalpy in data set [1] is -33 kcal/mol. In addition, in data set [2], the Tm was found to be 62.6 °C.
For GATCCGCAAACGGATC ((((((....)))))), the folding enthalpy in data set [1] was -42.2 kcal/mol. The Tm in data set [2] is 58 °C.
